Assay results taken from ChEMBL document CHEMBL1140952 (J Med Chem, 2009).
Values after ≈ are worked out from the molar mass of the structure shown. One block for each compound: values may come before it.

Columns and labels:
[1] = Tmax in Beagle dog at 5 mg/kg, po; assay type: ADME, organism-based, Canis lupus familiaris; parameters: dose 5 mg/kg, route oral; settings: in vivo
Outline: (§1)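 In-life PK: single iv and oral doses given in 70% PEG400-30% water, orally as a solution formulation. Mouse values are averages of six animals and rat values of three. Dog values are averages of two or three animals per route. Plasma Cmax, Tmax, AUC0-24h, iv t1/2, Cl, Vss and oral bioavailability were derived.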

[2] = Cmax in human GTL16 cells xenografted athymic mouse at 6.25 mg/kg, po; assay type: ADME, organism-based; parameters: dose 6.25 mg/kg, route oral; settings: in vivo
Outline: (§2)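 GTL-16 human gastric carcinoma cells were implanted subcutaneously in athymic mice and tumors staged to about 125 mm³. The compound was then given orally once daily for 14 consecutive days. Drug exposure (Cmax, AUC0-24h) was measured at the dose levels. Toxicity was judged by weight loss or morbidity.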

[3] = Antiproliferative activity against Met-dependent human GTL16 cells after 72 hrs by MTS assay; assay type: functional, cell-based; settings: GTL 16, 72 h
[4] = target: Tyrosine-protein kinase Blk (Homo sapiens, UniProt P51451); experiment: Inhibition of Blk by Ambit binding assay
[5] = Antitumor activity in human GTL16 cells xenografted athymic mouse at 25 mg/kg, po administered once daily for 14 days; assay type: functional; settings: GTL 16, 336 h, read-out: TGI
[6] = Oral bioavailability in Sprague-Dawley rat at 10 mg/kg; assay type: ADME, organism-based; settings: in vivo; outline: as §1
[7] = target: Platelet-derived growth factor receptor beta (Homo sapiens, UniProt P09619); experiment: Inhibition of PDGFRbeta by cellular proliferation assay
[8] = Protein binding in BALB/c mouse; assay type: ADME, organism-based; settings: in vivo, read-out: PB
[9] = target: Proto-oncogene tyrosine-protein kinase Src (Homo sapiens, UniProt P12931); experiment: Inhibition of Src by Ambit binding assay
Rattus norvegicus = experiment: Cmax in Sprague-Dawley rat at 10 mg/kg, po; assay type: ADME, organism-based; parameters: dose 10 mg/kg, route oral; settings: in vivo; outline: as §1
[10] = Protein binding in Sprague-Dawley rat; assay type: ADME, organism-based; settings: in vivo, read-out: PB
[11] = Volume of distribution at steady state in Beagle dog at 1 mg/kg, iv; assay type: ADME, organism-based, Canis lupus familiaris; parameters: dose 1 mg/kg, route intravenous; settings: in vivo, read-out: Vdss; outline: as §1
[12] = Volume of distribution at steady state in Sprague-Dawley rat at 5 mg/kg, iv; assay type: ADME, organism-based; parameters: dose 5 mg/kg, route intravenous; settings: in vivo, read-out: Vdss; outline: as §1
[13] = target: BDNF/NT-3 growth factors receptor (Homo sapiens, UniProt Q16620); experiment: Inhibition of TrkB
BDNF/NT-3 growth factors receptor, sequence (Q16620 whole entry): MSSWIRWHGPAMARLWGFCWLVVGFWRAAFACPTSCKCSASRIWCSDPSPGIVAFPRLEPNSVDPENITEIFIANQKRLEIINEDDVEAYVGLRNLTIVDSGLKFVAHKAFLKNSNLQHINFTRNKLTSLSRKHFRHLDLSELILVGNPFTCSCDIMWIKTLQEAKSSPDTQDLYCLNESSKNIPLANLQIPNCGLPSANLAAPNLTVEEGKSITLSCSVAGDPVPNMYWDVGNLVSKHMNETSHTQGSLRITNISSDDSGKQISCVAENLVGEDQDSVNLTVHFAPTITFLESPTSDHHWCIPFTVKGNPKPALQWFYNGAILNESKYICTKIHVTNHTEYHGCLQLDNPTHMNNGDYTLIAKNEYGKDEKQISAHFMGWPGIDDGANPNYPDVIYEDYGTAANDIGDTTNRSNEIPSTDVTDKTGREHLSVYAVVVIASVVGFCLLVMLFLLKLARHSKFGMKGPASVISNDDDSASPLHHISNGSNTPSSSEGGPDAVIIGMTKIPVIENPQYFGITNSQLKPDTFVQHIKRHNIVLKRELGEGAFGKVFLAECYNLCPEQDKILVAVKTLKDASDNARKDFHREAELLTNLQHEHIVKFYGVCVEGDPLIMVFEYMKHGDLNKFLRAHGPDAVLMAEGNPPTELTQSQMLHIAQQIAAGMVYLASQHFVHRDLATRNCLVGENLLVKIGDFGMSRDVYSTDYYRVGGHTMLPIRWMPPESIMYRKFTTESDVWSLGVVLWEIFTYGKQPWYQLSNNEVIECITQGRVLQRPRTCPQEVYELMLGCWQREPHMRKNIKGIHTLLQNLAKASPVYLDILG

[14] = Tmax in BALB/c mouse at 10 mg/kg, po; assay type: ADME, organism-based; parameters: dose 10 mg/kg, route oral; settings: in vivo; outline: as §1
[15] = Clearance in BALB/c mouse at 5 mg/kg, iv; assay type: ADME, organism-based; parameters: dose 5 mg/kg, route intravenous; settings: in vivo; outline: as §1
[16] = target: Macrophage-stimulating protein receptor (Homo sapiens, UniProt Q04912); experiment: Inhibition of Ron
[17] = Cmax in human GTL16 cells xenografted athymic mouse at 50 mg/kg, po; assay type: ADME, organism-based; parameters: dose 50 mg/kg, route oral; settings: in vivo; outline: as §2
[18] = Inhibition of CDK2E
[19] = target: Serine/threonine-protein kinase pim-1 (Homo sapiens, UniProt P11309); experiment: Inhibition of pim1
Serine/threonine-protein kinase pim-1, sequence (P11309 whole entry): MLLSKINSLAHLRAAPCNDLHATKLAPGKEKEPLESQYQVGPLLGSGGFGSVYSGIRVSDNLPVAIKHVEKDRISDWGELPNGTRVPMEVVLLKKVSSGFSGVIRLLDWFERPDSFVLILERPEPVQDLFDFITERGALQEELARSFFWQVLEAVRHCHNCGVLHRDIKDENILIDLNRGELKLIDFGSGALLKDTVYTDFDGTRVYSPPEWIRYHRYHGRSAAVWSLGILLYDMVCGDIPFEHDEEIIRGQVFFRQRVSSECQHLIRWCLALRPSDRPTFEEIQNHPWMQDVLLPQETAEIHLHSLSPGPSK

[20] = AUC (0 to 24 hrs) in human GTL16 cells xenografted athymic mouse at 6.25 mg/kg, po; assay type: ADME, organism-based; parameters: time < 24 hr, dose 6.25 mg/kg, route oral; settings: in vivo; outline: as §2
[21] = Clearance in Beagle dog at 1 mg/kg, iv; assay type: ADME, organism-based, Canis lupus familiaris; parameters: dose 1 mg/kg, route intravenous; settings: in vivo; outline: as §1
[22] = target: Serine/threonine-protein kinase PLK1 (Homo sapiens, UniProt P53350); experiment: Inhibition of plk1/3
Ephrin type-A receptor 3 = Ephrin type-A receptor 3 (Homo sapiens, UniProt P29320); experiment: Inhibition of Epha3 by Ambit binding assay
Ephrin type-A receptor 3, sequence (P29320 whole entry): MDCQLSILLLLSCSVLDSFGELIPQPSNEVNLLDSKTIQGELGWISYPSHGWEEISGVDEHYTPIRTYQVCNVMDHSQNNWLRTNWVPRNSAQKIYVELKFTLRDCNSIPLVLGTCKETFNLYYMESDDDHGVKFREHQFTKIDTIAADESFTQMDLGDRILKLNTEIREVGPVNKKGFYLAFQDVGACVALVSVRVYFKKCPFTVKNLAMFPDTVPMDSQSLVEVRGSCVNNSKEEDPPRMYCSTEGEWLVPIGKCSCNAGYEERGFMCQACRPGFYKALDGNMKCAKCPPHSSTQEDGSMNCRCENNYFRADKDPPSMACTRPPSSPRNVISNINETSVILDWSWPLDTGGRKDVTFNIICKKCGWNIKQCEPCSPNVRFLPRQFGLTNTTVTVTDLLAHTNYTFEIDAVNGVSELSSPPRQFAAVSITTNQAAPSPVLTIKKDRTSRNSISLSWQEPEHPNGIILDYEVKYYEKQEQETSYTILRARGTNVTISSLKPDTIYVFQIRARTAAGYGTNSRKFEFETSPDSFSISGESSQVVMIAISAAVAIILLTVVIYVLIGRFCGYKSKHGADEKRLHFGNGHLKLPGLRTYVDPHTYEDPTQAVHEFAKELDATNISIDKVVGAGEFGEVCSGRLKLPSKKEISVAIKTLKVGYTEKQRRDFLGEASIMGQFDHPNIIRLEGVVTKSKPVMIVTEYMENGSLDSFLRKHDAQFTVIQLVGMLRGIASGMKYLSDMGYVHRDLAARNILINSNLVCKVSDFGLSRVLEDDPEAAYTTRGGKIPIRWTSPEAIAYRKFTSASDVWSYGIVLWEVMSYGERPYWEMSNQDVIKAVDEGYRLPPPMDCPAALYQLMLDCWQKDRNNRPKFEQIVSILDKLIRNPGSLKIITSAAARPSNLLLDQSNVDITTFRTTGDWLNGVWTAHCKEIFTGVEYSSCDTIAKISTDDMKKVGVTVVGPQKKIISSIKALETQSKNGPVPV

[23] = Half life in Beagle dog at 1 mg/kg, iv; assay type: ADME, organism-based, Canis lupus familiaris; parameters: dose 1 mg/kg, route intravenous; settings: in vivo; outline: as §1
[24] = Aqueous solubility at pH 1.0; assay type: physicochemical
Canis familiaris = experiment: Cmax in Beagle dog at 5 mg/kg, po; assay type: ADME, organism-based, Canis lupus familiaris; parameters: dose 5 mg/kg, route oral; settings: in vivo; outline: as §1
Mus musculus [25] = experiment: Cmax in BALB/c mouse at 10 mg/kg, po; assay type: ADME, organism-based; parameters: dose 10 mg/kg, route oral; settings: in vivo; outline: as §1
[26] = target: Mitogen-activated protein kinase 14 (Homo sapiens, UniProt Q16539); experiment: Inhibition of p38alpha
Mitogen-activated protein kinase 14, sequence (Q16539 whole entry): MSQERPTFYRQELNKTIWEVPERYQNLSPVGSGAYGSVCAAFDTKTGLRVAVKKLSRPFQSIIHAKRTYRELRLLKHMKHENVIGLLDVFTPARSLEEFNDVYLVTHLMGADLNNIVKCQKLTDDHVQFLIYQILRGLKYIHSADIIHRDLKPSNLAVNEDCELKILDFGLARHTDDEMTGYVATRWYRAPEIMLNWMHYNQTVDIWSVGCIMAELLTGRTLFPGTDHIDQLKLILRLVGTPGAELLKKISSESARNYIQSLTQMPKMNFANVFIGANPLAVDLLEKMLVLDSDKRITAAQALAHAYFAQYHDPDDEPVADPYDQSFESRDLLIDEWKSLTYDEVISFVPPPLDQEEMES

[27] = Tmax in Sprague-Dawley rat at 10 mg/kg, po; assay type: ADME, organism-based; parameters: dose 10 mg/kg, route oral; settings: in vivo; outline: as §1
NCI-N87 = experiment: Antiproliferative activity against Met-independent human NCI-N87 cells after 72 hrs by MTS assay; assay type: functional, cell-based; settings: NCI-N87, 72 h
[28] = Protein binding in Beagle dog; assay type: ADME, organism-based, Canis lupus familiaris; settings: in vivo, read-out: PB
[29] = AUC (0 to 24 hrs) in human GTL16 cells xenografted athymic mouse at 50 mg/kg, po; assay type: ADME, organism-based; parameters: time < 24 hr, dose 50 mg/kg, route oral; settings: in vivo; outline: as §2
[30] = Oral bioavailability in BALB/c mouse at 10 mg/kg; assay type: ADME, organism-based; settings: in vivo; outline: as §1
NCI-H1993 = experiment: Antiproliferative activity against Met-dependent human NCI-H1993 cells after 72 hrs by MTS assay; assay type: functional, cell-based; settings: NCI-H1993, 72 h
[31] = Half life in BALB/c mouse at 5 mg/kg, iv; assay type: ADME, organism-based; parameters: dose 5 mg/kg, route intravenous; settings: in vivo; outline: as §1
[32] = target: Inhibitor of NF-kappa-B kinase alpha/beta (Homo sapiens, UniProt O14920+O15111); experiment: Inhibition of IKK1/2
Mus musculus [33] = experiment: Toxicity in human GTL16 cells xenografted athymic mouse assessed as weight loss/morbidity at 50 mg/kg, po; assay type: organism-based; parameters: dose 50 mg/kg, route oral; settings: in vivo; outline: as §2
[34] = Antitumor activity in human GTL16 cells xenografted athymic mouse at 50 mg/kg, po administered once daily for 14 days; assay type: functional; settings: GTL 16, 336 h, read-out: TGI
[35] = Volume of distribution at steady state in BALB/c mouse at 5 mg/kg, iv; assay type: ADME, organism-based; parameters: dose 5 mg/kg, route intravenous; settings: in vivo, read-out: Vdss; outline: as §1
[36] = target: High affinity nerve growth factor receptor (Homo sapiens, UniProt P04629); experiment: Inhibition of TrkA
[37] = target: Tyrosine-protein kinase Mer (Homo sapiens, UniProt Q12866); experiment: Inhibition of Mer
[38] = target: T1, Hepatocyte growth factor receptor (Homo sapiens, UniProt P08581); experiment: Inhibition of Met phosphorylation in human GTL16 cells after 30 mins; assay type: cell-based
T1 sequence (P08581 whole entry): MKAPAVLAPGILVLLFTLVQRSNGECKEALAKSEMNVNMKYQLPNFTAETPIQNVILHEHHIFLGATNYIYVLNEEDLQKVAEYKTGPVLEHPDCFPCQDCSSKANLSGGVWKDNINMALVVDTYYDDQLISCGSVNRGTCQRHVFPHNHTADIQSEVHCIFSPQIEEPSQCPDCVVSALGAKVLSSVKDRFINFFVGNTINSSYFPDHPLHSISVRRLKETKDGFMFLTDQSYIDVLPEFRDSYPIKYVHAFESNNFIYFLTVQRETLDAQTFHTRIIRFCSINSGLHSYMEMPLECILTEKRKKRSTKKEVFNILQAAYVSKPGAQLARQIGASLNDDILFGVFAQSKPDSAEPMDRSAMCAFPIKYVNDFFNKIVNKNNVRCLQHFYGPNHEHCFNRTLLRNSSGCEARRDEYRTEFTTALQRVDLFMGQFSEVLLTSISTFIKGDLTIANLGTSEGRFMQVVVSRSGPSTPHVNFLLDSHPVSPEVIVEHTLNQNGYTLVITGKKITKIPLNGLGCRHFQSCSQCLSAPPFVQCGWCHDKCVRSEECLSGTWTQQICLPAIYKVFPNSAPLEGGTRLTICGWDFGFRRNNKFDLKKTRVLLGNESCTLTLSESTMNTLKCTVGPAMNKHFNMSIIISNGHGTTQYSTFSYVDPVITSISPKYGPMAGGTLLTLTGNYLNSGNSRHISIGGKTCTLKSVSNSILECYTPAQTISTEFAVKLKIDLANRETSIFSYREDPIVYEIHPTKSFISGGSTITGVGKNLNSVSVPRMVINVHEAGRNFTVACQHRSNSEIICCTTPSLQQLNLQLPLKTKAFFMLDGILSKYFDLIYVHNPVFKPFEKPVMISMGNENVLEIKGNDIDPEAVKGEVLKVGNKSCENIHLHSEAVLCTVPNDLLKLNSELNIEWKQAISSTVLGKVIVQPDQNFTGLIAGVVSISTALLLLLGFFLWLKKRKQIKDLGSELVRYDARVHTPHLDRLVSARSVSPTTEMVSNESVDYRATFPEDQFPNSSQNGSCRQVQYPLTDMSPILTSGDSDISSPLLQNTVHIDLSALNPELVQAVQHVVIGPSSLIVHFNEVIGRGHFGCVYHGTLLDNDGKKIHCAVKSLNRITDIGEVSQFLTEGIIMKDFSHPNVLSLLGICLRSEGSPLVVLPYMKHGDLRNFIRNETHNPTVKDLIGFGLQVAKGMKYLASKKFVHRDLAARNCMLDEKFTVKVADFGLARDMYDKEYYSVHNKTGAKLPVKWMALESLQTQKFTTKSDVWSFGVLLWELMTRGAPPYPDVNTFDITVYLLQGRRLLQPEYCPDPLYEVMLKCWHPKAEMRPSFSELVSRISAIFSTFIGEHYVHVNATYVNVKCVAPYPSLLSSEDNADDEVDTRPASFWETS
Outline: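 Human GTL-16 gastric carcinoma cells were incubated with compound for 30 min, then lysed. Phospho-Met protein levels in the lysates were assessed across a range of concentrations.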

[39] = target: Vascular endothelial growth factor receptor 2 (Homo sapiens, UniProt P35968); experiment: Inhibition of VEGFR2
[40] = Inhibition of PKA
[41] = Half life in Sprague-Dawley rat at 5 mg/kg, iv; assay type: ADME, organism-based; parameters: dose 5 mg/kg, route intravenous; settings: in vivo; outline: as §1
[42] = target: T1, Hepatocyte growth factor receptor; experiment: Inhibition of MET
[43] = target: Tyrosine-protein kinase receptor TYRO3 (Homo sapiens, UniProt Q06418); experiment: Inhibition of Tyro3
[44] = Antiproliferative activity against Met-driven human U87 cells after 72 hrs by MTS assay; assay type: functional, cell-based, U-87MG ATCC; settings: U-87 MG
[45] = Antitumor activity in human GTL16 cells xenografted athymic mouse at 6.25 mg/kg, po administered once daily for 14 days; assay type: functional; settings: GTL 16, 336 h, read-out: TGI
Mus musculus [46] = experiment: Toxicity in human GTL16 cells xenografted athymic mouse assessed as weight loss/morbidity at 25 mg/kg, po; assay type: organism-based; parameters: dose 25 mg/kg, route oral; settings: in vivo; outline: as §2
Mus musculus [47] = experiment: Toxicity in human GTL16 cells xenografted athymic mouse assessed as weight loss/morbidity at 6.25 mg/kg, po; assay type: organism-based; parameters: dose 6.25 mg/kg, route oral; settings: in vivo; outline: as §2
Aurora kinase B = Aurora kinase B (Homo sapiens, UniProt Q96GD4); experiment: Inhibition of Aurora B
Aurora kinase B, sequence (Q96GD4 whole entry): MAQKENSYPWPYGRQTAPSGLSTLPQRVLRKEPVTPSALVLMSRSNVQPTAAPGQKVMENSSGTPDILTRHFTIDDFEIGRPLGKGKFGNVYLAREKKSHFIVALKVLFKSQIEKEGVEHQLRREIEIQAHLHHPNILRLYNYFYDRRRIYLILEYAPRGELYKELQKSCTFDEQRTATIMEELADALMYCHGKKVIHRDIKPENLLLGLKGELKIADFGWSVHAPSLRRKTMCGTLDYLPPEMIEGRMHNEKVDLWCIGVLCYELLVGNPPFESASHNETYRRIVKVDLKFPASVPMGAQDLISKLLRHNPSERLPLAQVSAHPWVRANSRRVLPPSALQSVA

[48] = target: MAP kinase-activated protein kinase 2 (Homo sapiens, UniProt P49137); experiment: Inhibition of MK2
MAP kinase-activated protein kinase 2, sequence (P49137 whole entry): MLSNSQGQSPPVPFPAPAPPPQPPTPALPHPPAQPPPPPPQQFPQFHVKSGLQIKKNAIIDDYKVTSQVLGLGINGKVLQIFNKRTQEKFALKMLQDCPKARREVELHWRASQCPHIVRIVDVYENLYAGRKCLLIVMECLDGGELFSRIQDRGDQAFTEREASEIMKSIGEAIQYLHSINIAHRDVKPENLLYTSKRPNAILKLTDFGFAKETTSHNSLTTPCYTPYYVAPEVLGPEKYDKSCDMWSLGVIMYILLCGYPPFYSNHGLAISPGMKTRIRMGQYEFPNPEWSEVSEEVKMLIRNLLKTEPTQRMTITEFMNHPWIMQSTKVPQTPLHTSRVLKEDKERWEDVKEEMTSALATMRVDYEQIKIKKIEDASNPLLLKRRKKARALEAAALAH

[49] = Oral bioavailability in Beagle dog at 5 mg/kg; assay type: ADME, organism-based, Canis lupus familiaris; settings: in vivo; outline: as §1
[50] = Clearance in Sprague-Dawley rat at 5 mg/kg, iv; assay type: ADME, organism-based; parameters: dose 5 mg/kg, route intravenous; settings: in vivo; outline: as §1

SMILES: CCOc1ccn(-c2ccc(F)cc2)c(=O)c1C(=O)Nc1ccc(Oc2ccnc(N)c2Cl)c(F)c1 [BMS-777607]
- Tmax [1]: 2.3 h
- Cmax [2]: 4.5 µM
- IC50 [3]: 100 nM
- IC50 [4]: > 500 nM
- inhibition in vivo at 25 mg/kg [5]: 95%
- bioavailability [6]: 100%
- IC50 [7]: 1000 nM
- fraction unbound [8]: < 0.01
- IC50 [9]: > 500 nM
- Cmax (Rattus norvegicus): 8.7 µM
- fraction unbound [10]: < 0.01
- Vd [11]: 0.2 L/kg
- Vd [12]: 1 L/kg
- IC50 [13]: 190 nM
- Tmax [14]: 0.5 h
- clearance [15]: 4.4 mL/min/kg
- IC50 [16]: 1.8 nM
- Cmax [17]: 43.7 µM
- IC50 [18]: > 2000 nM
- IC50 [19]: > 2000 nM
- AUC(0-t) at 24 h [20]: 37 µM·h
- clearance [21]: 0.82 mL/min/kg
- IC50 [22]: > 2000 nM
- IC50 (Ephrin type-A receptor 3): > 500 nM
- half-life [23]: 4.9 h
- solubility [24]: 400 µg/mL (≈ 780 µM)
- Cmax (Canis familiaris): 29 µM
- Cmax (Mus musculus [25]): 17.6 µM
- IC50 [26]: > 2000 nM
- Tmax [27]: 1.7 h
- IC50 (NCI-N87): > 10000 nM
- fraction unbound [28]: < 0.01
- AUC(0-t) at 24 h [29]: 567 µM·h
- bioavailability [30]: 100%
- IC50 (NCI-H1993): 150 nM
- half-life [31]: 4.5 h
- IC50 [32]: > 2000 nM
- Activity (Mus musculus [33]): Non-toxic
- inhibition in vivo at 50 mg/kg [34]: 102%
- Vd [35]: 1.2 L/kg
- IC50 [36]: 290 nM
- IC50 [37]: 14 nM
- IC50 [38]: 20 nM
- IC50 [39]: 180 nM
- IC50 [40]: 550 nM
- half-life [41]: 4.8 h
- IC50 [42]: 3.9 nM
- IC50 [43]: 4.3 nM
- IC50 [44]: 160 nM
- inhibition in vivo at 6.25 mg/kg [45]: 66%
- Activity (Mus musculus [46]): Non-toxic
- Activity (Mus musculus [47]): Non-toxic
- IC50 (Aurora kinase B): 78 nM
- IC50 [48]: > 2000 nM
- bioavailability [49]: 100%
- clearance [50]: 12.1 mL/min/kg

SMILES: CN1CCN(Cc2c(Oc3ccc(NC(=O)c4cccn(-c5ccc(F)cc5)c4=O)cc3F)ccnc2N)CC1
- IC50 [3]: 2800 nM
- IC50 [42]: 5.9 nM

SMILES: Nc1cc(Oc2ccc(NC(=O)c3cccn(-c4ccc(F)cc4)c3=O)cc2F)ccn1
- IC50 [3]: 170 nM
- IC50 [42]: 4.5 nM

The next compounds have a lower IC50 [42] than those just listed; values first:

- IC50 [42]: 3.4 nM
SMILES: Nc1nccc(Oc2ccc(NC(=O)c3cccn(-c4ccc(F)cc4)c3=O)cc2F)c1CO
- IC50 [3]: 280 nM

- IC50 [42]: 3.2 nM
SMILES: CC(C)Oc1ccn(-c2ccc(F)cc2)c(=O)c1C(=O)Nc1ccc(Oc2ccnc(N)c2Cl)c(F)c1
- IC50 [3]: 140 nM

- IC50 [42]: 2.6 nM
SMILES: Nc1nccc(Oc2ccc(NC(=O)c3c(OCCO)ccn(-c4ccc(F)cc4)c3=O)cc2F)c1Cl
- IC50 [3]: 250 nM
